Data published in ChEMBL document CHEMBL3232768, “Structure-activity relationships of β-hydroxyphosphonate nucleoside analogues as cytosolic 5'-nucleotidase II potential inhibitors: synthesis, in vitro evaluation and molecular modeling studies” (Eur J Med Chem, 2014).

Columns and labels:
Homo sapiens = species: Homo sapiens; assay: Inhibition of recombinant C-terminal His-tagged cN2 N-terminal 30 amino acid deletion mutant (unknown origin) expressed in Escherichia coli BL21 using IMP as substrate at 1 mM after 5 mins by green malachite phosphate assay
How it was run: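 Enzyme was purified from E. coli BL21 carrying pET24b by His-Trap affinity and then Superdex 75 gel filtration. Final enzyme was 0.1 in 50 mM imidazole pH 6.5, 500 mM NaCl, 10 mM MgCl₂, 1 mM DTT on ice. The reaction was started with 50 IMP plus equimolar Mg²⁺ and run 5 min at 37 °C. Malachite green reagent stopped it; released phosphate was read above 630 nm against a phosphate calibration curve.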

[1] = Competitive inhibition of recombinant C-terminal His-tagged cN2 N-terminal 30 amino acid deletion mutant (unknown origin) expressed in Escherichia coli BL21 using IMP as substrate by double reciprocal plot analysis; set-up: species or system Homo sapiens
How it was run: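 Kinetic assay with His-Trap and Superdex 75-purified enzyme at 0.1. Buffer was 50 mM imidazole pH 6.5, 500 mM NaCl, 10 mM MgCl₂, 1 mM DTT, with enzyme and substrate freshly prepared in it. Rate constants were measured at IMP from 200 to 3 mM to derive Ki. It was also used for compounds that react with the malachite green colorant.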

Row | SMILES | inhibition (Homo sapiens) | Ki [1]
1 | Nc1ccn([C@@H]2O[C@H]([C@@H](O)CP(=O)(O)O)[C@@H](O)[C@H]2O)c(=O)n1 | 42% | –
2 | CCOP(=O)(C[C@@H](O)[C@H](CO)O[C@H](CO)n1ccc(=O)[nH]c1=O)OCC | 10% | –
3 | CCOP(=O)(C[C@@H](O)[C@H]1O[C@@H](n2ccc(=O)[nH]c2=O)[C@@H](O)[C@@H]1O)OCC | 2% | –
4 | O=c1ccn([C@@H]2O[C@H]([C@H](O)CP(=O)(O)O)[C@@H](O)[C@H]2O)c(=O)[nH]1 | 72% | 2.08 mM
5 | CCCCC#Cc1cn([C@@H]2O[C@H]([C@H](O)CP(=O)(O)O)[C@@H](O)[C@H]2O)c(=O)nc1N | 40% | –
6 | O=c1ccn([C@@H]2O[C@H]([C@H](O)CP(=O)(O)O)[C@@H](O)[C@@H]2O)c(=O)[nH]1 | 25% | > 100 mM
7 | CCOP(=O)(C[C@@H](O)[C@H]1O[C@@H](n2ccc(=O)[nH]c2=O)[C@H](O)[C@H]1O)OCC | 26% | –
8 | CCOP(=O)(C[C@@H](O)[C@H]1O[C@@H](n2ccc(N)nc2=O)[C@@H](O)[C@@H]1O)OCC | 20% | –
9 | Nc1ccn([C@@H]2O[C@H]([C@H](O)CP(=O)(O)O)[C@H](O)[C@H]2O)c(=O)n1 | 48% | 8.9 mM
10 | CC(C)(C)C#Cc1cn([C@@H]2O[C@H]([C@H](O)CP(=O)(O)O)[C@@H](O)[C@H]2O)c(=O)nc1N | 46% | 7.33 mM
11 | CCCCC#Cc1cn([C@@H]2O[C@H]([C@H](O)CP(=O)(O)O)[C@@H](O)[C@H]2O)c(=O)[nH]c1=O | 45% | –
12 | O=c1ccn([C@@H](CO)O[C@@H](CO)[C@H](O)CP(=O)(O)O)c(=O)[nH]1 | 20% | –
13 | Nc1nc(=O)n([C@@H]2O[C@H]([C@H](O)CP(=O)(O)O)[C@@H](O)[C@H]2O)cc1-c1ccccc1 | 60% | 2.01 mM
14 | CC(C)(C)C#Cc1cn([C@@H]2O[C@H]([C@H](O)CP(=O)(O)O)[C@@H](O)[C@H]2O)c(=O)[nH]c1=O | – | 5.94 mM
15 | Nc1ccn([C@@H]2O[C@H]([C@H](O)CP(=O)(O)O)[C@@H](O)[C@@H]2O)c(=O)n1 | 80% | 0.978 mM
16 | CCOP(=O)(C[C@@H](O)[C@H]1O[C@@H](n2ccc(=O)[nH]c2=O)[C@H](O)[C@@H]1O)OCC | 11% | –
17 | O=c1ccn([C@@H]2O[C@H]([C@H](O)CP(=O)(O)O)[C@H](O)[C@H]2O)c(=O)[nH]1 | 25% | –
18 | Nc1ccn([C@@H](CO)O[C@@H](CO)[C@H](O)CP(=O)(O)O)c(=O)n1 | 45% | 4.06 mM
19 | Nc1ccn([C@@H]2O[C@H]([C@H](O)CP(=O)(O)O)[C@H](O)[C@@H]2O)c(=O)n1 | 35% | 11.1 mM
20 | Nc1ccn([C@@H]2O[C@H]([C@H](O)CP(=O)(O)O)[C@@H](O)[C@H]2O)c(=O)n1 | 85% | 1.74 mM
21 | O=c1ccn([C@@H]2O[C@H]([C@H](O)CP(=O)(O)O)[C@H](O)[C@@H]2O)c(=O)[nH]1 | 25% | > 50 mM
22 | O=c1ccn([C@@H]2O[C@H]([C@@H](O)CP(=O)(O)O)[C@@H](O)[C@H]2O)c(=O)[nH]1 | 43% | –
23 | CCOP(=O)(C[C@@H](O)[C@H]1O[C@@H](n2ccc(N)nc2=O)[C@H](O)[C@@H]1O)OCC | 18% | –
24 | CCOP(=O)(C[C@@H](O)[C@H](CO)O[C@H](CO)n1ccc(N)nc1=O)OCC | 21% | –
25 | Nc1nc(=O)n([C@@H]2O[C@H]([C@H](O)CP(=O)(O)O)[C@@H](O)[C@H]2O)cc1C#Cc1ccccc1 | – | 8.85 mM
26 | Nc1nc(=O)n([C@@H]2O[C@H]([C@H](O)CP(=O)(O)O)[C@@H](O)[C@H]2O)cc1/C=C/c1ccccc1 | – | 1.14 mM
27 | O=c1[nH]c(=O)n([C@@H]2O[C@H]([C@H](O)CP(=O)(O)O)[C@@H](O)[C@H]2O)cc1/C=C/c1ccccc1 | – | 3.36 mM
28 | O=c1[nH]c(=O)n([C@@H]2O[C@H]([C@H](O)CP(=O)(O)O)[C@@H](O)[C@H]2O)cc1C#Cc1ccccc1 | – | 2.18 mM
29 | O=c1[nH]c(=O)n([C@@H]2O[C@H]([C@H](O)CP(=O)(O)O)[C@@H](O)[C@H]2O)cc1-c1ccccc1 | 24% | –
